Consider two molecules from ChEMBL document CHEMBL1141433, “Tauramamide, a lipopeptide antibiotic produced in culture by Brevibacillus laterosporus isolated from a marine habitat: structure elucidation and synthesis” (2007).

Assay type in all cases: functional
One assay has as its system Enterococcus sp. The assay can be described thus: Antimicrobial activity against Enterococcus sp. by Alamar blue assay. The procedure, abridged: (§1)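 1:2 serial dilution in liquid culture; compound dissolved in DMSO or EtOH. Bacteria grown in TSB+ (5 g/L NaCl); C. albicans in Sabouraud or TSB+. Alamar Blue redox indicator read by colour: blue/purple means growth inhibited, bright pink means growth.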
For orientation: Resazurin is reduced to fluorescent resorufin, in cell work by metabolically active cells.

Assay [1] relates to Staphylococcus aureus. The assay can be described thus: Antimicrobial activity against methicillin-resistant Staphylococcus aureus by agar extract inclusion assay. The procedure, abridged:
(§2)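 Compound dissolved in DMSO or EtOH and mixed into Mueller Hinton agar cooled to 50 °C. Agar serially diluted 1:2 with more cooled agar. Pathogens spotted on the surface at about 2.5 × 10⁵ cells/mL inoculum. Plates incubated overnight at 37 °C and scored for growth inhibition to give the MIC.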

Assay [2] relates to Candida albicans. The assay can be described thus: Antimicrobial activity against Candida albicans by Alamar blue assay. The procedure, abridged: as §1
The subject of assay [3] is Staphylococcus aureus. The experiment in a line: Antimicrobial activity against methicillin-resistant Staphylococcus aureus by Alamar blue assay. The procedure, abridged:
as §1

Assay [4] has as its system Candida albicans. The experiment in a line: Antimicrobial activity against Candida albicans by agar extract inclusion assay. The procedure, abridged: as §2

Values after ≈ are worked out from the molar mass of the structure shown. Active and inactive are the calls of the source.

In general, MIC refers to the smallest concentration in the dilution series that meets the test's criterion for growth inhibition. Regarding `CC(C)CCCCCC(=O)N[C@H](Cc1ccc(O)cc1)C(=O)N[C@@H](CO)C(=O)N[C@H](CC(C)C)C(=O)N[C@@H](Cc1c[nH]c2ccccc12)C(=O)N[C@@H](CCCNC(=N)N)C(=O)O` [TAURAMAMIDE], the MIC against Enterococcus sp. turned out to be 0.1 µg/mL (≈ 0.116 µM); in the assay on Staphylococcus aureus [1] it was 200 µg/mL (≈ 231 µM); in the assay on Candida albicans [4], 50 µg/mL (≈ 57.9 µM). Moreover, the result in the assay on Candida albicans [2] and in the assay on Staphylococcus aureus [3] was inactive.

For the molecule `CCOC(=O)[C@H](CCCNC(=N)N)NC(=O)[C@H](Cc1c[nH]c2ccccc12)NC(=O)[C@@H](CC(C)C)NC(=O)[C@H](CO)NC(=O)[C@@H](Cc1ccc(O)cc1)NC(=O)CCCCCC(C)C` [TAURAMAMIDE ETHYL ESTER], the MIC is 0.1 µg/mL (≈ 0.112 µM) in the assay with Enterococcus sp.; 9.4 µg/mL (≈ 10.5 µM) against Staphylococcus aureus [1]; 200 µg/mL (≈ 224 µM) in the assay with Candida albicans [2]; 25 µg/mL (≈ 28 µM) against Staphylococcus aureus [3]; 75 µg/mL (≈ 84.1 µM) in the assay with Candida albicans [4].
